# Reference: PubChem BioAssay AID1325 (NMMLSC, 2008)
# About 200 (0.11%) of roughly 190,000 compounds were called active.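 How the source made its calls: active means inhibition above 80%; inactive means the rest.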 Many of the other results were omitted from the sample, so actives are more common in it than they were.
# Biological target: Broad substrate specificity ATP-binding cassette transporter ABCG2 (Homo sapiens) (UniProt Q9UNQ0)
# Assay: blockers of JC-1 export by ABCG2 – multiplex with ABCB1, IgMXP3 cells, flow cytometry, primary screen (AID 1325);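 further: 0% = DMSO and 100% = nicardipine control wells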
# Conditions: JC-1 efflux, at 6.6 µM, stronger effect = higher value
# Summary of the method: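 Test system: IgMXP3 cells (ABCG2) mixed with DDAO far-red-labelled CCRF-Adr cells (ABCB1). Reagent: JC-1 transporter substrate. Compound dosing: single test compound dose, 6.6 µM final. Times: 10 min compound exposure, 25 °C. Detection: flow cytometry of retained JC-1 fluorescence. Read-out basis: efflux inhibition in percent versus controls. Controls: nicardipine and DMSO wells.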
# Chain of Broad substrate specificity ATP-binding cassette transporter ABCG2 (Homo sapiens) (Q9UNQ0 whole entry, looked up): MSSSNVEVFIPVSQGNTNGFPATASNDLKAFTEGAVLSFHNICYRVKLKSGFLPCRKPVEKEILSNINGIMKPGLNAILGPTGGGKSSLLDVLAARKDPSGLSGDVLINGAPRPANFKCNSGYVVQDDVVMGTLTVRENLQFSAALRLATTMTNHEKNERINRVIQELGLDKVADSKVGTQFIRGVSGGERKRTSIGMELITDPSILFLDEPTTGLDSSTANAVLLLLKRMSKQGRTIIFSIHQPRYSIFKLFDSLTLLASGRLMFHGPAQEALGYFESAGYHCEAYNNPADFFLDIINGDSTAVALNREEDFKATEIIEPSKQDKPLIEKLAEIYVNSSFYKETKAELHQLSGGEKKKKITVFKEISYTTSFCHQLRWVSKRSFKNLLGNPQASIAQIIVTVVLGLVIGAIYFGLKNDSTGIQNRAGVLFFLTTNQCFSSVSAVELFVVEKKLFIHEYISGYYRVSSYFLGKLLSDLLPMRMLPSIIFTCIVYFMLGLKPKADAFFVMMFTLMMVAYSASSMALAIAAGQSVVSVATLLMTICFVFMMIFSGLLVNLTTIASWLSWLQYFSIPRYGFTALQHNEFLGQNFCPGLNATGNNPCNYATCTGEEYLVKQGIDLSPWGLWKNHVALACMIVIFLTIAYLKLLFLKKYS
row,SMILES,inhibition
1,Cc1ccc(-c2nc3ccccc3c(=O)n2-c2ccc(Br)cn2)cc1,4.52% (inactive)
2,COC(=O)COc1cc(C)cc2oc(=O)c3c(c12)CCCC3,85.8% (active)
3,CN(C)C(=O)Oc1cc(=O)n2c3c(cccc13)CCC2,8.26% (inactive)
4,Cc1cc(OCc2cc(C(=O)O)oc2C)c2c3c(c(=O)oc2c1)CCCC3,-0.16% (inactive)
5,COc1ccc(-c2nn(CCC#N)cc2C(=O)O)cc1,12.1% (inactive)
